ChEMBL document CHEMBL4837217, “Design, synthesis, in vitro and in vivo biological evaluation of pyranone-piperazine analogs as potent antileishmanial agents” (Eur J Med Chem, 2021)
The source made the active and inactive calls. No cut-off for these calls is given here.

Assays:
[1] = Cytotoxicity against mouse J774 cells assessed as reduction in cell viability incubated for 72 hrs by MTT assay; format: cell-based
In short: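 J774 macrophages seeded at 1 × 10^5 cells/well overnight, then exposed to graded concentrations (7.81–500 µM) for 72 h at 37 °C, 5% CO2. MTT (5 mg/mL) added for 2 h, formazan solubilized in DMSO and read at 570 nm. CC50 taken as 50% viability loss relative to untreated cells.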

Leishmania donovani [2] = assay: Antileishmanial activity against amastigote stage of Leishmania donovani MHOM/IN/80/Dd8 harboring luciferase gene infected in mouse J774 cells assessed as parasite growth inhibition at 50 uM incubated for 72 hrs by Steady-Glo reagent based luciferase assay; format: functional; settings: MHOM/IN/80/Dd8, J774
In short: (§1)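 J774 murine macrophages, 4 × 10⁴ cells/well in RPMI with 10% FBS for 24 h, are infected for 24 h at 37 °C, 5% CO₂ with stationary-phase luciferase-transfected L. donovani Dd8 promastigotes at a 1:8 macrophage:parasite ratio. Compounds are dissolved in DMSO. Luminescence is read after Steady-Glo is added in PBS. IC₅₀ is taken from a four-parameter Hill nonlinear regression. Miltefosine is the reference.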

Leishmania donovani [3] = assay: Antileishmanial activity against amastigote stage of Leishmania donovani MHOM/IN/80/Dd8 harboring luciferase gene infected in mouse J774 cells assessed as parasite growth inhibition at 25 uM incubated for 72 hrs by Steady-Glo reagent based luciferase assay; format: functional; settings: MHOM/IN/80/Dd8, J774; in short: as §1
Leishmania donovani [4] = assay: Induction of apoptosis in Leishmania donovani MHOM/IN/80/Dd8 promastigotes assessed as late apoptotic cells at 50 uM measured after 48 hrs by Alexa fluor488-AnnexinV/PI staining based FACSCalibur flow cytometry analysis (reference value: 0.7%); format: functional
Leishmania donovani [5] = assay: Antileishmanial activity against Leishmania donovani MHOM/IN/80/Dd8 infected in BALB/c mouse assessed as reduction in intracellular amastigote burden in spleen at 50 mg/kg, ip for 5 days and measured at 1 week post-treatment by Giemsa staining based assay relative to control; format: functional; settings: MHOM/IN/80/Dd8, ip, 288 h, time 12 day
In short: (§2)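 Female BALB/c mice (20–25 g), 5/group, infected iv with 2 × 10^7 stationary-phase L. donovani promastigotes. Infection confirmed at 2 wk, then 50 mg/kg ip daily for 5 consecutive days. Vehicle was 5% DMSO. Sacrificed day 7 post-treatment. Giemsa-stained liver/spleen impression smears counted as amastigotes/1000 nucleated cells, expressed as LDU (amastigotes per nucleated cell × organ weight in mg), compared with untreated infected controls.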

Leishmania donovani [6] = assay: Antileishmanial activity against Leishmania donovani MHOM/IN/80/Dd8 infected in BALB/c mouse assessed as reduction in intracellular amastigote burden in liver at 50 mg/kg, ip for 5 days and measured at 1 week post-treatment by Giemsa staining based assay relative to control; format: functional; settings: MHOM/IN/80/Dd8, ip, 288 h, time 12 day; in short: as §2
Splenocyte [7] = assay: Immunomodulatory activity in BALB/c mouse infected with Leishmania donovani amastigotes assessed as increase in IL-12 level in splenocytes supernatants at 50 mg/kg, ip for 5 days; format: functional, organism-based; settings: time 5.0 day
Splenocyte [8] = assay: Immunomodulatory activity in BALB/c mouse infected with Leishmania donovani amastigotes assessed as decrease in IL-10 level in splenocytes supernatants at 50 mg/kg, ip for 5 days; format: functional, organism-based; settings: time 5.0 day
Leishmania donovani [9] = assay: Induction of apoptosis in Leishmania donovani MHOM/IN/80/Dd8 promastigotes assessed as early apoptotic cells at 50 uM measured after 24 hrs by Alexa fluor488-AnnexinV/PI staining based FACSCalibur flow cytometry analysis (reference value: 10.3%); format: functional
Leishmania donovani [10] = assay: Induction of apoptosis in Leishmania donovani MHOM/IN/80/Dd8 promastigotes assessed as early apoptotic cells at 50 uM measured after 72 hrs by Alexa fluor488-AnnexinV/PI staining based FACSCalibur flow cytometry analysis (reference value: 10.3%); format: functional
Leishmania donovani [11] = assay: Induction of apoptosis in Leishmania donovani MHOM/IN/80/Dd8 promastigotes assessed as late apoptotic cells at 50 uM measured after 72 hrs by Alexa fluor488-AnnexinV/PI staining based FACSCalibur flow cytometry analysis (reference value: 0.7%); format: functional
Leishmania donovani [12] = assay: Induction of mitochondrial membrane potential dysfunction in Leishmania donovani MHOM/IN/80/Dd8 promastigotes assessed as cells with mitochondrial depolarization at 50 uM incubated for 24 hrs by JC1 staining based flow cytometry (reference value: 3.63%); format: functional
In short: (§3)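 Promastigotes (1 × 10^6 cells/mL) exposed to 50 µM for 24–72 h, or to IC50 for 72 h. CCCP (50 µM final) served as depolarization positive control. Cells washed, stained with JC-1 (2 µM final) 30 min at 37 °C, 5% CO2. Red-to-green fluorescence shift measured by flow cytometry.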

Leishmania donovani [13] = assay: Induction of mitochondrial membrane potential dysfunction in Leishmania donovani MHOM/IN/80/Dd8 promastigotes assessed as cells with mitochondrial depolarization at 50 uM incubated for 48 hrs by JC1 staining based flow cytometry (reference value: 3.63%); format: functional; in short: as §3
Leishmania donovani [14] = assay: Induction of mitochondrial membrane potential dysfunction in Leishmania donovani MHOM/IN/80/Dd8 promastigotes assessed as cells with mitochondrial depolarization at 50 uM incubated for 72 hrs by JC1 staining based flow cytometry (reference value: 3.63%); format: functional
Leishmania donovani [15] = assay: Induction of mitochondrial membrane potential dysfunction in Leishmania donovani MHOM/IN/80/Dd8 promastigotes assessed as cells with mitochondrial depolarization at IC50 incubated for 72 hrs by JC1 staining based flow cytometry (reference value: 6.6%); format: functional; in short: as §3
Leishmania donovani [16] = assay: Induction of apoptosis in Leishmania donovani MHOM/IN/80/Dd8 promastigotes assessed as increase in cytochrome c release by measuring increase in cytochrome c level in cytosol at 50 uM incubated for 12 to 72 hrs by Western blot analysis; format: functional, organism-based; settings: time 12-72 hrs
In short: (§4)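 Promastigotes treated with 50 µM for 12, 24, 48 and 72 h, then washed in PBS. Cell fractionation buffer applied 10 min on ice, cells homogenized, centrifuged 10,000 × g for 25 min at 4 °C. Cytosolic and mitochondrial fractions immunoblotted for cytochrome c. Loading controls were actin (cytosol) and COX-4 (mitochondria).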

Leishmania donovani [17] = assay: Induction of apoptosis in Leishmania donovani MHOM/IN/80/Dd8 promastigotes assessed as DNA fragmentation by measuring bright green coloured positive apoptotic nuclei at 50 uM incubated for 72 hrs by TUNEL staining based confocal microscopic analysis; format: functional, organism-based
In short: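 Log-phase promastigotes treated with 50 µM for 72 h, washed, adhered to poly-L-lysine slides and fixed in 4% paraformaldehyde. Permeabilized in ice-cold 70% ethanol 30 min. Labeled with TdT/BrdUTP 60 min at 37 °C, then Alexa Fluor 488 anti-BrdU 30 min and PI/RNase A 30 min. Imaged by confocal microscopy; vehicle was 0.1% DMSO.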

Leishmania donovani [18] = assay: Antileishmanial activity against amastigote stage of Leishmania donovani MHOM/IN/80/Dd8 harboring luciferase gene infected in mouse J774 cells assessed as parasite growth inhibition by Giemsa staining based analysis; format: functional, organism-based; settings: time 12-72 hrs, TDE = time-dependent effect
In short: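 J774 macrophages are infected for 24 h with stationary-phase luciferase-transfected Dd8 promastigotes at a 1:8 ratio in chamber slides. After compound treatment, cells are fixed and Giemsa-stained, and intracellular amastigotes are counted by microscopy.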

Leishmania donovani [19] = assay: Induction of apoptosis in Leishmania donovani MHOM/IN/80/Dd8 promastigotes assessed as increase in cytochrome c release by measuring decrease in cytochrome c level in mitochondria at 50 uM incubated for 12 to 72 hrs by Western blot analysis; format: functional, organism-based; settings: time 12-72 hrs; in short: as §4

N#Cc1c(N2CCN(c3ccccc3O)CC2)cc(-c2ccccc2)oc1=O
CC50 at 72 h [1]: 351 µM | inhibition at 50 µM (Leishmania donovani [2]): 95.7% | inhibition at 25 µM (Leishmania donovani [3]): 84.2% | Activity (Leishmania donovani [4]): 2.3% | inhibition in vivo at 50 mg/kg (Leishmania donovani [5]): 56.9% | inhibition in vivo at 50 mg/kg (Leishmania donovani [6]): 67.3% | Activity (Splenocyte [7]): inactive | Activity (Splenocyte [8]): inactive | Activity (Leishmania donovani [9]): 15.4% | Activity (Leishmania donovani [10]): 41.4% | Activity (Leishmania donovani [11]): 13.1% | Activity (Leishmania donovani [12]): 32.9% | Activity (Leishmania donovani [13]): 54.1% | Activity (Leishmania donovani [14]): 86.9% | Activity (Leishmania donovani [15]): 22.9% | Activity (Leishmania donovani [16]): Active | Activity (Leishmania donovani [17]): Active | Activity (Leishmania donovani [18]): Tde | Activity (Leishmania donovani [19]): Active
